High-throughput results from PubChem.
In the library only some 3.7% were active in any assay of this set; here they are far more common.
Kir21 block: inhibitors of mouse Kir2.1 inward-rectifier potassium channel. HEK293-Kir2.1, FluxOR thallium flux fluorescence; active compounds read low. B-score at 10 µM. 310,000 tested, 0.85% active. AID 1672, 2009;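 active means fluorescence ratio B-score at or below minus 3 SD of library scores, with starting-brightness B-score within 2 SD, cut at about -4.2 in these data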;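 further: channel flux triggered by added potassium and thallium sulfate stimulus; B-score of peak minus minimum fluorescence over baseline after thallium stimulus; more negative B-score means stronger Kir2.1 block with less thallium influx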
KCNQ1 pot: potentiators or activators of KCNQ1 channel, primary screen, cell-based, thallium flux, high-throughput; CHO-K1 KCNQ1, thallium flux FluxOR fluorescence; active compounds read high; AID 2648, 2010; Potassium voltage-gated channel subfamily KQT member 1 (Homo sapiens), P51787; B-score at 10 µM; 310,000 tested, 0.35% active;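 active means fluorescence ratio B-score, a plate-corrected score, at least three library SD, with initial intensity B-score within 5 SD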
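Medium – assay buffer, equal DMSO in all wells · Material – CHO-K1 cell line with stable KCNQ1 potassium channel expression · Signal – kinetic FluxOR thallium fluorescence, 10-s 1-Hz baseline, 110-s post-stimulus read · Compound – single concentration per compound, DMSO matched to controls · Schedule – 37 °C overnight plating, 90-min dark dye load, 20-min compound pretreatment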
hERG protect: hERG rescue from dofetilide block, primary screen, cell-based, CHO-hERG, FluxOR thallium flux, dofetilide IC70; Voltage-gated inwardly rectifying potassium channel KCNH2 (Homo sapiens), Q12809; dofetilide IC70 present; activation (rescue from dofetilide block), less the hit threshold, % at 10 µM; 310,000 tested, 0.51% active; AID 1511, 2009;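 active means activation above the mean of controls blocked by dofetilide plus 5 SD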;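 further: thallium influx through hERG after potassium depolarization seen as dye fluorescence rise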
KCNK3 inh: human KCNK3 channel inhibitors, primary screen, CHO cells, FluxOR thallium flux, B-score. Potassium channel subfamily K member 3 (Homo sapiens), O14649. FluxOR fluorescence; active compounds read low. B-score at 10 µM. 340,000 tested, 0.84% active. AID 602410, 2012;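 active means B-score under library mean minus 4 SD, starting fluorescence ratio at most library mean plus 5 SD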;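 further: more negative B-score means stronger inhibition of thallium flux through KCNK3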
KCNQ1 inh: inhibitors of human KCNQ1 channel, primary screen, cell-based, thallium flux, high-throughput; B-score at 10 µM; 310,000 tested, 1.3% active; Potassium voltage-gated channel subfamily KQT member 1 (Homo sapiens), P51787; CHO-K1 KCNQ1, FluxOR thallium flux fluorescence; active compounds read high;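 active means compounds whose thallium flux B-score, printed positive for inhibition, exceeds three library SD while starting fluorescence stays within three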;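 further: channel opened by potassium depolarization with thallium stimulus after 20 min compound exposure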
KCNK9 inh: KCNK9 potassium channel inhibitors, primary screen, HEK293 cells, thallium flux; Potassium channel subfamily K member 9 (Homo sapiens), Q9NPC2; FluxOR thallium flux fluorescence; active compounds read low; B-score at 10 µM; 310,000 tested, 1.2% active;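 active means ratio B-score over 3 SD below the library mean, with starting fluorescence within 5 SD of its mean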;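 further: negative B-score means less thallium flux so channel inhibition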
Target sequence (Q9NPC2 whole entry, looked up): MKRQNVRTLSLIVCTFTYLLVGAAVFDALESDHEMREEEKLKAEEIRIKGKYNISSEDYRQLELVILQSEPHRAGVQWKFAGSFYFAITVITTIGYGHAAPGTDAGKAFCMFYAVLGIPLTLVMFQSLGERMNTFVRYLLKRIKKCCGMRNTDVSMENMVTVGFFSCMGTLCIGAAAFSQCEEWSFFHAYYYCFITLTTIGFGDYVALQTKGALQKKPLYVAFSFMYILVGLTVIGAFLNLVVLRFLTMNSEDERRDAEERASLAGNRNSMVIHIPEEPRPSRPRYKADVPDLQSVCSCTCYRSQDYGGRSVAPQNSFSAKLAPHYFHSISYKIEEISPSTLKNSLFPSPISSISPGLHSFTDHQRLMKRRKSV
An asterisk follows results filed as active; i = inactive; x = no result given.

SMILES | Kir21 block | KCNQ1 pot | hERG protect | KCNK3 inh | KCNQ1 inh | KCNK9 inh
C=CCc1cc(OC)ccc1OCCOCCN1CCc2ccccc2C1 | -11.8* | i | -15.5 | i | i | i
CC(OC(=O)c1cc(Br)ccc1O)C(=O)NC1(C#N)CCCCC1 (configuration not stated) | 0.17 | i | -13.3 | i | i | i
Clc1cccc(C2Nc3cccc4cccc(c34)N2)c1Cl | -0.52 | i | -12.0 | i | 10* | i
Cc1cc(C=NCCO)c(C)n1-c1cc(Cl)ccc1Cl | -2.22 | i | -12.1 | i | i | i
Cc1ccc(Nc2cc(C)nn2-c2nc(C)cc(=O)[nH]2)cc1 | 0 | 32* | 20.4* | i | i | i
Cc1ccc(O)c(O)c1 | -0.22 | i | -10.2 | x | i | i
CCCCOc1ccc(CSCCNC(=S)Nc2ccccc2)cc1 | -1.5 | i | 2.2 | i | i | i
CN(C)CCCNC(=O)c1ccc(-c2nc(-c3ccc(Cl)cc3)cs2)cc1 | -4.67* | i | -38.9 | i | i | -7.17*
O=C(O)CCNc1cc(N2CCN(C(=O)c3ccco3)CC2)c2noc3c2c1C(=O)c1ccccc1-3 | -0.93 | i | -18.3 | i | i | i
O=C(c1ccc(COc2ccc3c(c2)CCC3)o1)N1CCN(c2ccccc2)CC1 | -0.39 | i | -4.5 | i | i | i
CC1=NN(c2ccccc2)C(=O)/C1=C\C=C1/N(C)c2ccccc2C1(C)C | 3.14 | i | -12.3 | i | i | i
C=C(C)CN(CC)c1nc(N)c(C#N)c(CC#N)c1C#N | 1.34 | i | -15.3 | i | i | i
Cc1ccc(-c2nc(CSCC(=O)N3CCN(c4ccccn4)CC3)c(C)o2)cc1 | -0.17 | i | -18.2 | -8.91* | i | i
Cc1cccc(N2C(=O)C3CCCN3C2=S)c1C (configuration not stated) | x | x | x | i | x | x
COc1ccc(CSc2ccc(-c3nc4ccccn4c3NCc3ccccc3)cc2OC)cc1 | -1.17 | i | -7.4 | i | 6* | i
Clc1ccc(-c2csc(N3CCc4ccccc4C3)n2)cc1 | 0.81 | 10* | -6.9 | i | i | i
COc1ccc(NC(=O)c2ccco2)c(OC)c1 | -1.25 | i | -6.6 | i | i | i
C=CC(=O)N1CCCC(Nc2nc(Nc3ccc(N(C)C(=O)CC)cc3C)nc3nc[nH]c23)C1 (configuration not stated) | x | x | x | i | x | x
Cc1ccc(-c2cc(-c3ccc(C)cc3O)[nH]n2)cc1 | 0.76 | i | -3.6 | i | i | i
CC1CCCCN1C(=O)CN1C(=O)CSc2ccc(S(=O)(=O)N3CCOCC3)cc21 (configuration not stated) | 0.68 | i | -8.3 | i | i | i
C=C(C)COc1ccc2c(C)c(CCC(=O)NC3CC3)c(=O)oc2c1 | -0.56 | i | -5.6 | i | i | i
O=C(CSc1ccccc1)Nc1ccccc1N1CCOCC1 | -8.52* | i | -9.7 | i | i | i
COc1cc(/C=C(/C(=O)c2cccs2)c2nc3ccccc3[nH]2)ccc1O | -4.41* | i | -18.6 | i | i | i
Cc1cccc(Cl)c1NC(=O)N1CCCN(c2ncccc2[N+](=O)[O-])CC1 | 1.21 | i | -10.5 | i | i | i
CCc1ccc(NS(=O)(=O)c2ccc3c(c2)CCN3C(=O)CCC(=O)O)cc1 | 0.93 | i | -6.8 | i | i | i
SMILES | Kir21 block | KCNQ1 pot | hERG protect | KCNK3 inh | KCNQ1 inh | KCNK9 inh
CCn1c(SCC(=O)Nc2ccc(N(C)C)cc2)nnc1-c1ccco1 | 0.77 | i | -5.8 | i | i | i
COC(=O)Nc1nn(-c2ccc(OC)cc2)c(=O)c(C#N)c1C | -0.02 | i | 5.5* | i | i | i
COc1ccc2nc(NCc3ccccc3)[nH]c2c1 | -5.26* | i | -5.1 | i | i | i
COc1ccc(CNCC(O)(c2ccc(F)cc2)c2ccc(F)cc2)cc1OC | -0.83 | i | -10.8 | i | i | i
Cc1cccc2c1-c1sc(C(=O)NCCCN3CCCC(C)C3)cc1CO2 (configuration not stated) | -4.66* | i | -22.7 | i | i | i
COc1cccc(NC(=O)c2cc3cccc(OC)c3o/c2=N\O)c1 | -1.61 | i | -9.4 | x | 7* | i
COc1ccc(C(=O)Nn2c(SCC(=O)c3ccc(Cl)cc3)nc3ccccc3c2=O)cc1 | -0.65 | i | -12.7 | i | i | -7.05*
Cn1c(=O)c(NCCO)c2c3c(cccc31)C(=O)c1ccccc1-2 | -11.9 | i | -47.4 | i | 25* | i
CN(C)CCCN1c2ccccc2CCc2ccc(Cl)cc21 | -6.21* | i | -8.6 | i | i | i
Cc1cc(C)n(-c2nc3ccccc3nc2Nc2ccc3[nH]c(=O)[nH]c3c2)n1 | 1.05 | i | 0.3 | i | i | i
CN1CCN(CCOC2Cc3ccccc3Sc3ccc(Cl)cc32)CC1 (configuration not stated) | -10.2* | i | -22.0 | i | i | i
C/C(=N\N=C(N)N)c1ccc(Cl)c(Cl)c1 | -5.27* | i | -21.4 | i | i | i
CCc1ccc(C2C(C(=O)O)c3ccccc3C(=O)N2C)cc1 (configuration not stated) | 0 | i | -2.5 | i | i | i
OCCN1CCN(CC/C=C2/c3ccccc3Sc3ccc(C(F)(F)F)cc32)CC1 | -5.41* | i | -19.0 | i | i | i
Cc1ccc(SCC(=O)Nc2ccccc2N2CCOCC2)cc1 | -12* | i | -12.0 | i | i | i
